# Screening results deposited in PubChem BioAssay by Broad Institute.
# FN deposit inh – inhibitors of fibronectin matrix deposition, primary screen, AH1F cells, Alexa488-fibronectin fluorescence, plate reader; AH1F fibroblasts, overnight; inhibition, % at 12.6 µM; actives 0.086% (n = 350,000);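 active = mean inhibition across replicates of 30% or more, regardless of how many single replicates reach that level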;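 note: positive control wells lacked labelled fibronectin entirely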
#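 Assay system: AH1F fibroblasts / Quantity: 10000 cells per well / Medium: DMEM plus 2% serum, read in PBS / Reagent: labelled fibronectin 24 nM / Dosing: single dose, pinned / Times: 1 h cell attachment, overnight exposure to compound and label / Signal: fluorescence, ex 485 nm, em 525 nm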
# SIRT5 block – SIRT5 desuccinylase inhibitors, primary screen, biochemical, fluorescence imaging, single point, set 5; NAD-dependent protein deacylase sirtuin-5, mitochondrial (Homo sapiens), Q9NXA8; Purified SirT5, succinyl-peptide AMC, trypsin-coupled fluorescence; inhibition, % at 15 µM; actives 1.1% (n = 330,000); AID 652115, 2013; in the data active = inhibition above about 15%
# MLL AF4-AF9 inh – inhibitors of AF4 peptide binding to AF9, primary screen, biochemical, AlphaScreen, biotin-AF4 peptide, FLAG-AF9, single point; Protein AF-9 (Homo sapiens), P42568; AID 651704, 2012; actives 0.47% (n = 350,000); inhibition, % at 10 µM;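 active = every replicate reaching a set inhibition limit, whatever the replicate mean, cut at about 25% in these data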;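 note: 0% = plate neutral control median and 100% = total signal loss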
# PDI inh – inhibitors of human PDI, primary screen, biochemical, turbidity, single point, plate reader; PDI insulin aggregation turbidity, A650, 90 min; AID 588391, 2011; actives 0.052% (n = 350,000); Protein disulfide-isomerase (Homo sapiens), P07237; inhibition, % at 10 µM;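 active = mean inhibition across replicates of 30% or more, whatever share of single replicates reach that level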
# ERp5 block – inhibitors of ERp5-driven insulin aggregation, primary screen, biochemical, turbidity, absorbance 650 nm, single point. inhibition, % at 9.99 µM. actives 0.05% (n = 350,000). Protein disulfide-isomerase A6 (Homo sapiens), Q15084. 90 min;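 active = mean replicate inhibition above about 25%, with every replicate also reaching it, limit read from the data, passing the limit was not always enough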
# Target sequence (Q15084 whole entry, looked up): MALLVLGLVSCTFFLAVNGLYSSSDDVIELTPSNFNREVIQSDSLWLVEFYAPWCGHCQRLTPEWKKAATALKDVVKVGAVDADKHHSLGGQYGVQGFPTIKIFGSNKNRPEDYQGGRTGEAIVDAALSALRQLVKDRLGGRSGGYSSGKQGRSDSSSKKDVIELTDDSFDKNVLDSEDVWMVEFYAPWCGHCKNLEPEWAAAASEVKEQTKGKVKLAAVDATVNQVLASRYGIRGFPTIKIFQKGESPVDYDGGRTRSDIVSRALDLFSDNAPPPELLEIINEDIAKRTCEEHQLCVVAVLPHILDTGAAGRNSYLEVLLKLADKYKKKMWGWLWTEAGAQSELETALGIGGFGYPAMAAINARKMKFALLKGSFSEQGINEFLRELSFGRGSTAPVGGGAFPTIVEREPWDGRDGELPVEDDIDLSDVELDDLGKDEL
# * = called active by the depositor; nt = no result shown. Most compounds without a hit are left out; they make up all but 1.3% or so of the library.
SMILES,FN deposit inh,SIRT5 block,MLL AF4-AF9 inh,PDI inh,ERp5 block
COc1ccc(S(=O)(=O)Nc2ccc3c(c2)C(=O)N([C@H](C)CO)C[C@@H](C)[C@@H](CN(C)Cc2ccc(C(F)(F)F)cc2)OCCCC[C@H](C)O3)cc1,8,17*,1,nt,2
COc1ccc(NC(C)=O)cc1S(=O)(=O)NCc1ccc2c(c1)OCO2,nt,nt,0,5,4
COc1ccc(-c2noc(CCC(=O)NC3CCN(Cc4ccccc4)CC3)n2)cc1,-2,nt,nt,-6,nt
Cn1c(=S)[nH]c2sc3c(c2c1=O)CCC(C(C)(C)C)C3 (stereo unspecified),-9,35*,1,10,3
CC(=O)N(c1nc(/C=C\C(=O)O)cs1)c1ccccc1F,-8,17*,-17,1,-9
CC1C(=O)N2CCCc3cc(NS(=O)(=O)c4ccc(F)cc4)cc1c32 (stereo unspecified),-5,-3,0,-4,-1
O=S(=O)(CCN1C=CC(C(F)(F)F)=NCC1)c1ccc(Cl)cc1Cl,3,-1,44*,-2,2
COc1cc(/C=C/C(=O)O)ccc1OS(=O)(=O)c1ccc(C)cc1,-13,1,-3,5,-3
O=C(N/N=C/c1ccc(N2CCCC2)c([N+](=O)[O-])c1)c1cccnc1,31*,1,-1,1,0
O=C(O)CSCC(=O)Nc1ccc(Br)c(C(F)(F)F)c1,-4,82*,-2,-8,0
CCCCCOC(=O)C1=C(C)NC(=O)NC1c1ccc2c(c1)OCO2 (stereo unspecified),5,nt,3,9,2
CC(C)(C)c1csc(NC(=O)CCc2ccccc2)n1,3,4,-2,0,2
CCOC(=O)c1cnc2nc(N3CCOCC3)nn2c1N,-12,-5,0,0,10
CC12C(=O)N(c3nccs3)C(=O)C1(C)C1CCC2O1 (stereo unspecified),12,nt,1,-3,3
COCC(=O)N1CC2(C1)CN(Cc1ccccc1F)[C@H](CO)c1[nH]c3cc(OC)ccc3c12,-1,0,0,nt,34*
C[C@@H]1CCCCO[C@@H](CN(C)Cc2ccc(C(=O)Nc3ccccc3N)cc2)[C@@H](C)CN([C@H](C)CO)C(=O)c2cc(NS(=O)(=O)c3cccs3)ccc2O1,nt,-2,0,nt,70*
CCn1c(SCC(=O)O)nnc1-c1ccc(S(=O)(=O)N2CCCC2)cc1,1,-6,-2,1,8
CC(C)C#Cc1ccc([C@@H]2[C@@H](CO)N3C(=O)CN(C(=O)c4ccc5c(c4)OCO5)C[C@H]23)cc1,3,20*,3,nt,0
CCCC#Cc1ccc2c(c1)O[C@H](CN(C)C(=O)c1ccccc1F)[C@H](C)CN([C@@H](C)CO)S2(=O)=O,-4,19*,1,nt,-2
Cc1ccc(NC(=O)CN2c3cccc4cccc(c34)S2(=O)=O)cc1S(=O)(=O)N1CCOCC1,6,nt,nt,-2,nt
C/C=C/c1ccc2c(c1)O[C@H](CN(C)Cc1ccccc1F)[C@H](C)CN([C@H](C)CO)S2(=O)=O,nt,13*,11,nt,-7
Cc1nc(C)n(CC(=O)c2ccc(Cl)cc2Cl)n1,2,1,2,0,3
CCC(=O)N/C(N)=N/c1nc(C)c2cc(C)c(C)cc2n1,-2,18*,0,2,-3
COc1ccc(/C=N/NC(=O)c2sc3nc(C)cc(C)c3c2N)cc1,1,-3,-18,4,-6
CN1CCN(/N=C/c2ccc(-c3ccc([N+](=O)[O-])cc3Cl)o2)CC1,-17,2,36*,0,-3
c1ccc(C2=Nn3c(nnc3-c3ccccn3)SC2)cc1,6,nt,nt,-3,nt
COc1ccc(N=Nc2cc(C)c(O)c(CN3CCCCC3)c2)cc1,2,1,54*,-6,4
C[C@H]1CN([C@@H](C)CO)S(=O)(=O)c2ccc(C#CC(C)(C)O)cc2O[C@@H]1CN(C)Cc1ccc(-c2ccccc2)cc1,19,20*,1,nt,4
